Measured values from different studies.
Lines come from different studies, so protocols differ.
PDE4C: 3',5'-cyclic-AMP phosphodiesterase 4C (PDE4C, Homo sapiens, UniProt Q08493)
Pancreatic alpha-amylase: Pancreatic alpha-amylase (Homo sapiens, UniProt P04746)
CYP3A7: Cytochrome P450 3A7 (CYP3A7, Homo sapiens, UniProt P24462)
ALB: Albumin (ALB, Bos taurus, UniProt P02769)

With `CCc1c(C)nc(-c2ccc(Cl)s2)nc1Nc1ccc(CC(=O)O)cc1` the IC50 was about 63 µM (PDE4C; enzyme activity, inhibitor, FP).
For `CCN(CC)c1ccc(/C=N/c2ccccc2F)c(O)c1`, the IC50 was 255 µM (Pancreatic alpha-amylase; enzyme activity, inhibitor, absorbance).
For `N=c1c[n+](N2CCOCC2)[n-]o1`, the IC50 was 8 µM (NAD-dependent protein deacylase sirtuin-5, mitochondrial (SIRT5, Homo sapiens, UniProt Q9NXA8); enzyme activity, inhibitor, HPLC).
`CCN(CC)c1ccc(/C=N/c2ccc(F)c(Cl)c2)c(O)c1` has an IC50 of 190 µM (Pancreatic alpha-amylase; enzyme activity, inhibitor, absorbance).
For `CC(C)(C)[C@@H]1NC(=O)O[C@@H]2CCC[C@H]2OC/C=C/C(F)(F)c2nc3ccccc3nc2O[C@@H]2C[C@@H](C(=O)N[C@]3(C(=O)NS(=O)(=O)C4(C)CC4)C[C@H]3C(F)F)N(C2)C1=O`, the IC50 was 12.1 µM (CYP3A7; enzyme activity, inhibitor, mass spectrometry; 5 min).
The Kd of `CC(C)C[C@H](NC(=O)[C@H](CC(N)=O)NC(=O)[C@H](Cc1c[nH]c2ccccc12)NC(=O)[C@@H](NC(=O)[C@H](Cc1ccc(O)cc1)NC(=O)[C@H](Cc1ccc(O)cc1)NC(=O)[C@H](CO)NC(=O)[C@H](CCCNC(=N)N)NC(=O)[C@H](Cc1c[nH]cn1)NC(=O)[C@@H](N)Cc1c[nH]c2ccccc12)[C@@H](C)O)C(=O)O` is reported as 3.99 µM (ALB; binding, SPR).
`CC(C)(C)OC(=O)N[C@H]1CCCCC/C=C\[C@@H]2C[C@@]2(C(=O)NS(=O)(=O)C2CC2)NC(=O)[C@@H]2C[C@@H](OC(=O)N3Cc4cccc(F)c4C3)CN2C1=O` gave an IC50 of 21.9 µM (CYP3A7; enzyme activity, inhibitor, mass spectrometry; 5 min).
The IC50 of `Oc1ccc([C@@H]2c3c(O)cc(O)cc3[C@@H]3c4c(cc(O)c5c4[C@@H]2[C@H](c2ccc(O)cc2)[C@H]5c2cc(O)cc4c2[C@@H](c2cc(O)cc(O)c2)[C@H](c2ccc(O)cc2)O4)O[C@H]3c2ccc(O)cc2)cc1` is reported as 6.1 µM (Pancreatic alpha-amylase; enzyme activity, inhibitor).
With `COc1ccc2c(O[C@@H]3C[C@H]4C(=O)N[C@]5(C(=O)NS(=O)(=O)C6CC6)C[C@H]5/C=C\CCCCN(C)C(=O)[C@@H]4C3)cc(-c3nc(C(C)C)cs3)nc2c1C` the IC50 was 16.1 µM (CYP3A7; enzyme activity, inhibitor, mass spectrometry; 5 min).
The Kd of `C[C@@H](O)[C@H](NC(=O)[C@H](Cc1ccc(O)cc1)NC(=O)[C@H](Cc1ccc(O)cc1)NC(=O)[C@H](CO)NC(=O)[C@H](CCCNC(=N)N)NC(=O)[C@H](Cc1c[nH]cn1)NC(=O)[C@@H](N)Cc1c[nH]c2ccccc12)C(=O)N[C@@H](Cc1c[nH]c2ccccc12)C(=O)N[C@@H](CC(N)=O)C(=O)O` is reported as 6.12 µM (ALB; binding, SPR).
`CN(C)C(=O)c1cc2cnc(Nc3ccc(N4CCNCC4)cn3)nc2n1C1CCCC1` gave an IC50 of 4.4 µM (PDE4C; enzyme activity, inhibitor, TR-FRET).
With `O=C1CCc2ccccc2O1` the Ki was 4.1 µM (Carbonic anhydrase 9 (CA9, Homo sapiens, UniProt Q16790); enzyme activity, inhibitor, stopped-flow).
The IC50 of `CCN(CC)c1ccc(/C=N/c2ccc(Cl)cc2)c(O)c1` is reported as 63.5 µM (Pancreatic alpha-amylase; enzyme activity, inhibitor, absorbance).
For `OC[C@H]1O[C@@H](Oc2cc3c4c(c2)[C@@H]([C@@H]2c5cc(O)cc6c5[C@@H](c5cc(O)cc(O)c5[C@H]2c2ccc(O)cc2)[C@H](c2ccc(O)cc2)O6)[C@H](c2ccc(O)cc2)c2c(O)cc(O)cc2[C@H]4[C@H](c2ccc(O)cc2)O3)[C@H](O)[C@@H](O)[C@@H]1O`, the IC50 was over 100 µM (Pancreatic alpha-amylase; enzyme activity, inhibitor).
For `O=C(C=Cc1ccccc1)Nc1cc(-c2ccnc(N3CCC(O)CC3)c2)ccn1`, the Kd was 0.78 µM (Retinoic acid receptor RXR-alpha (RXRA, Homo sapiens, UniProt P19793); binding, SPR).
